Assay results taken from ChEMBL document CHEMBL1153096, “Properly substituted 1,4-dioxane nucleus favours the selective M3 muscarinic receptor activation” (Bioorg Med Chem, 2009).
The source made the active and inactive calls. The calls are words filed in the database; no cut-off is given here.

Key:
Oryctolagus cuniculus [1] = organism: Oryctolagus cuniculus; assay: Intrinsic activity at muscarinic M1 receptor in New Zealand White rabbit vas deferens assessed as inhibition of electrically-stimulated muscle contraction relative to McN-A-343; assay type: tissue-based
Outline: (§1)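 Prostatic portion of male-free-listed New Zealand white rabbit (3.0-3.5 kg, fasted 24 h) vas deferens in modified Krebs, 31 °C, 95% O2-5% CO2; 45 min stabilisation, field stimulation 2 Hz, 5 ms, 5 V; isometric recording. Cumulative concentration-response curves; pD2 by linear regression; intrinsic activity as fraction of McN-A-343 maximum; means ± SEM of four to six experiments.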

Cavia porcellus [2] = organism: Cavia porcellus; assay: Intrinsic activity at muscarinic M4 receptor in guinea pig lung assessed as inhibition of electrically-stimulated muscle contraction relative to bathanecol
Outline: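 Male guinea pig peripheral lung strips (15 × 2 × 2 mm) from lower lobe, 0.3 g resting tension, 37 °C, Krebs-Henseleit with carbogen; 45 min equilibration, isometric contractions. Cumulative agonist concentration-response curves; pD2 by linear regression; intrinsic activity relative to bethanechol maximum; means ± SEM of four to six experiments.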

[3] = target: T1, Muscarinic acetylcholine receptor M5 (Homo sapiens, UniProt P08912); assay: Displacement of [3H]NMS from human muscarinic M5 receptor expressed in CHO cells by microplate scintillation counting; assay type: cell-based
T1 sequence (P08912 whole entry): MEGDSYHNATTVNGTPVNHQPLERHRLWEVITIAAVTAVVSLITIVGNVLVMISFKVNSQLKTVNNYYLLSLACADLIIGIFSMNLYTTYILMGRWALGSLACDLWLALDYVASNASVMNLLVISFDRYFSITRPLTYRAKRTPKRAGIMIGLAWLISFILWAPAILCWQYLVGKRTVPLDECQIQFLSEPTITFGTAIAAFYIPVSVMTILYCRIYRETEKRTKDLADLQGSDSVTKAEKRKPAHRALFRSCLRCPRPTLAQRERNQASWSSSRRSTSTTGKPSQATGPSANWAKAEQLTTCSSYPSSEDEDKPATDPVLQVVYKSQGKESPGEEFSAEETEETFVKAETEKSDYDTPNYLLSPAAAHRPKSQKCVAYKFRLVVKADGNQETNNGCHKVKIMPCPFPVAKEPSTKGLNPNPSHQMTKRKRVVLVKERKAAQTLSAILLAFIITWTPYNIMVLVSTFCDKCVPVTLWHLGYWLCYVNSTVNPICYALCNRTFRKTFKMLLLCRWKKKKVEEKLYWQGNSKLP

[4] = (§2) Agonist activity at muscarinic M1 receptor in New Zealand White rabbit vas deferens assessed as inhibition of electrically-stimulated muscle contraction; assay type: functional, Oryctolagus cuniculus; outline: as §1
[5] = target: T2, Muscarinic acetylcholine receptor M4 (Homo sapiens, UniProt P08173); assay: Displacement of [3H]NMS from human muscarinic M4 receptor expressed in CHO cells by microplate scintillation counting; assay type: cell-based
T2 sequence (P08173 whole entry): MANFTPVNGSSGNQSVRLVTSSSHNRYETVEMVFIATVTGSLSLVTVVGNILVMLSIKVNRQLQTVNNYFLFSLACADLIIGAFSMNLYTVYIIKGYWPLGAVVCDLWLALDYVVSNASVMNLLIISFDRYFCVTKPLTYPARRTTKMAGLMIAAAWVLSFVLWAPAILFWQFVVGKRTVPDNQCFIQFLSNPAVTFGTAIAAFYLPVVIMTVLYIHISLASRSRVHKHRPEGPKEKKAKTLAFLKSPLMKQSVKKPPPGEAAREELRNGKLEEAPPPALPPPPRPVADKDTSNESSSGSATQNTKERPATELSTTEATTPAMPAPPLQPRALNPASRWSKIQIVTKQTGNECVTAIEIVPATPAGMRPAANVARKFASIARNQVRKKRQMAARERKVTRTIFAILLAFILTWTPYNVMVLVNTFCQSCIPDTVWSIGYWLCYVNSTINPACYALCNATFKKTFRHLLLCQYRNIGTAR

Cavia porcellus [6] = organism: Cavia porcellus; assay: Intrinsic activity at muscarinic M2 receptor in guinea pig atrium assessed as inhibition of electrically-stimulated muscle contraction relative to bathanecol; assay type: tissue-based; conditions: Cardiac atrium
[7] = target: Muscarinic acetylcholine receptor M3 (Cavia porcellus) (UniProt Q8VH26); assay: Agonist activity at muscarinic M3 receptor in guinea pig ileum assessed as inhibition of electrically-stimulated muscle contraction; assay type: functional, tissue-based
Outline: (§3)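 Male guinea pig (250-350 g, fasted 24 h) ileal segments 2-3 cm, 1.0 g tension, 37 °C, Krebs-Henseleit with carbogen; 45 min equilibration, isometric contractions. Cumulative agonist concentration-response curves; pD2 by linear regression; intrinsic activity relative to bethanechol maximum; means ± SEM of four to six experiments.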

[8] = target: T3, Muscarinic acetylcholine receptor M2 (Homo sapiens, UniProt P08172); assay: Displacement of [3H]NMS from human muscarinic M2 receptor expressed in CHO cells by microplate scintillation counting; assay type: cell-based
T3 sequence (P08172 whole entry): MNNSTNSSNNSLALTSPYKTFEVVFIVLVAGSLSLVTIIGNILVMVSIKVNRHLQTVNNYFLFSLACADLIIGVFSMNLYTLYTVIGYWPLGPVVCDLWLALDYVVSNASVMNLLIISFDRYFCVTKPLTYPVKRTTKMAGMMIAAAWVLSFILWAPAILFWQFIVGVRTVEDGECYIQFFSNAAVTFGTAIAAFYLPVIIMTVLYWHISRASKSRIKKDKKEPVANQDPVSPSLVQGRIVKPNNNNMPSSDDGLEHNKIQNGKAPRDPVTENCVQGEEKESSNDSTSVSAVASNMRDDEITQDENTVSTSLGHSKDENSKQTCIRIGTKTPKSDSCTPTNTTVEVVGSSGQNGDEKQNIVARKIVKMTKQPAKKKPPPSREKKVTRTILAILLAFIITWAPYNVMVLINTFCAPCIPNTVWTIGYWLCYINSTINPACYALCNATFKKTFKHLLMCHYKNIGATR

[9] = target: Muscarinic acetylcholine receptor M3 (Cavia porcellus) (UniProt Q8VH26); assay: Intrinsic activity at muscarinic M3 receptor in guinea pig ileum assessed as inhibition of electrically-stimulated muscle contraction relative to bathanecol; assay type: tissue-based; outline: as §3
[10] = Agonist activity at muscarinic M2 receptor in guinea pig atrium assessed as inhibition of electrically-stimulated muscle contraction; assay type: functional, Cavia porcellus, Cardiac atrium
Cavia porcellus [11] = organism: Cavia porcellus; assay: Antagonist activity at muscarinic M4 receptor in guinea pig lung assessed as effect on muscle contraction up to 10 uM; assay type: functional
Oryctolagus cuniculus [12] = organism: Oryctolagus cuniculus; assay: as §2; assay type: functional; outline: as §1
[13] = target: T4, Muscarinic acetylcholine receptor M1 (Homo sapiens, UniProt P11229); assay: Displacement of [3H]NMS from human muscarinic M1 receptor expressed in CHO cells by microplate scintillation counting; assay type: cell-based
T4 sequence (P11229 whole entry): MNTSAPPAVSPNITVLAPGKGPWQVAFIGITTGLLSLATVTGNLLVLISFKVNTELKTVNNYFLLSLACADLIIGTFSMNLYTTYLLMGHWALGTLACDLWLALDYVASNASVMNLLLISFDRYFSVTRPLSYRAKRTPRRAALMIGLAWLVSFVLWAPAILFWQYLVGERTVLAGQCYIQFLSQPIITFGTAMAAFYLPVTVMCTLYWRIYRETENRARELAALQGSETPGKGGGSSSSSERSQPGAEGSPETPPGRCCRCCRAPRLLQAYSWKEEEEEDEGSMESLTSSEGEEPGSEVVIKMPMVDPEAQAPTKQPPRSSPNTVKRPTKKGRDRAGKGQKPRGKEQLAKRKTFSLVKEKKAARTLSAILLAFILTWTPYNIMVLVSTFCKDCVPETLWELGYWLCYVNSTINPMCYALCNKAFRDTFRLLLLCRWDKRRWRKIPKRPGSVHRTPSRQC

Oryctolagus cuniculus [14] = organism: Oryctolagus cuniculus; assay: Antagonist activity at muscarinic M1 receptor in New Zealand White rabbit vas deferens assessed as effect on muscle contraction up to 30 uM; assay type: functional, tissue-based
[15] = target: Muscarinic acetylcholine receptor M3 (Homo sapiens, UniProt P20309); assay: Displacement of [3H]NMS from human muscarinic M3 receptor expressed in CHO cells by microplate scintillation counting; assay type: cell-based
Oryctolagus cuniculus [16] = organism: Oryctolagus cuniculus; conditions: New Zealand White, Vas deferens
[17] = Agonist activity at muscarinic M4 receptor in guinea pig lung assessed as inhibition of electrically-stimulated muscle contraction; assay type: functional, Cavia porcellus
Cavia porcellus [18] = organism: Cavia porcellus; assay: Selectivity ratio of pD2 for guinea pig muscarinic M4 receptor to pD2 for guinea pig muscarinic M3 receptor
Cavia porcellus [19] = organism: Cavia porcellus; assay: Selectivity ratio of pD2 for guinea pig muscarinic M3 receptor to pD2 for guinea pig muscarinic M2 receptor

Sequence of Muscarinic acetylcholine receptor M3 (Cavia porcellus) (Q8VH26 1-587): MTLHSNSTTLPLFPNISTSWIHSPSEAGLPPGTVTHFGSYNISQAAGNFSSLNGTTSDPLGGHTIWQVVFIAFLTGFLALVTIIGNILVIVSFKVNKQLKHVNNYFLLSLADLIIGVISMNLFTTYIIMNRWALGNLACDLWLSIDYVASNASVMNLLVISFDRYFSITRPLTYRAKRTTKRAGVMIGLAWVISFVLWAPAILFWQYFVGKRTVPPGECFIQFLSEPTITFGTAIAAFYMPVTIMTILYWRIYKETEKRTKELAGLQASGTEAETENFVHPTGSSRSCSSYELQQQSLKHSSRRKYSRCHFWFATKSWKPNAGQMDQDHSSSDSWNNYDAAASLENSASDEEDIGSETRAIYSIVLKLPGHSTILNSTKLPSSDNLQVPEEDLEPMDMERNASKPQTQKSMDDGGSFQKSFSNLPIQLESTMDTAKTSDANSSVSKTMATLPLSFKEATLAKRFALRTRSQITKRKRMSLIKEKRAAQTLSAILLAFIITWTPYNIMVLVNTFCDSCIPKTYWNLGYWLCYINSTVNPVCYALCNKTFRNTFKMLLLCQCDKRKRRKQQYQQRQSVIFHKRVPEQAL
Sequence of Muscarinic acetylcholine receptor M3 (P20309 whole entry): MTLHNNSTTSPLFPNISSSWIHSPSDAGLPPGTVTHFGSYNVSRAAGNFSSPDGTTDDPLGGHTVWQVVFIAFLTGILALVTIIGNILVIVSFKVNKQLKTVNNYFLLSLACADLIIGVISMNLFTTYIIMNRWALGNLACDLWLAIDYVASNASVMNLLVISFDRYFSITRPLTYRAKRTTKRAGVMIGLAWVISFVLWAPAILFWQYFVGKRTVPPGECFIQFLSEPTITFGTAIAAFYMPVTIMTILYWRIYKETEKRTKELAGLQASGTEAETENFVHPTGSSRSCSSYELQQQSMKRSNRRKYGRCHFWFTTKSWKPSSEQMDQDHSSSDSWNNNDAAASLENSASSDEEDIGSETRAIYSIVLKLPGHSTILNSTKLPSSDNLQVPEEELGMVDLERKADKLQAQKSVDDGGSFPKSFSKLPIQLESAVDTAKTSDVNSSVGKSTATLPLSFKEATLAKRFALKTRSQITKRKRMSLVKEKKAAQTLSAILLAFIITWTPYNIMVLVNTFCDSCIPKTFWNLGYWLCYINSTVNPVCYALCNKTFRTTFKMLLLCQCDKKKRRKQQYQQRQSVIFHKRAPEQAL

SMILES | Intrinsic activity (Oryctolagus cuniculus [1]) | Intrinsic activity (Cavia porcellus [2]) | Ki [3] [µM] | pD2 [4] | Ki [5] [µM] | Intrinsic activity (Cavia porcellus [6]) | pD2 [7] | Ki [8] [µM] | Intrinsic activity [9] | pD2 [10] | pKb (Cavia porcellus [11]) | pD2 (Oryctolagus cuniculus [12]) | Ki [13] [µM] | pKb (Oryctolagus cuniculus [14]) | Ki [15] [µM] | pKb (Oryctolagus cuniculus [16]) | pD2 [17] | Selectivity ratio (Cavia porcellus [18]) | Selectivity ratio (Cavia porcellus [19])
C[C@@H]1COC[C@@H](C[N+](C)(C)C)O1.[I-] | 1 | 1 | 67.6 | 5.08 | 87.1 | 1 | 6.02 | 4.9 | – | – | – | – | – | – | – | – | – | – | –
CC1(C)OC[C@@H](C[N+](C)(C)C)OC1(C)C.[I-] | – | – | 66.1 | – | 53.7 | 0.71 | 5.09 | 46.8 | 0.93 | 5.12 | inactive | inactive | > 100 | inactive | 40.7 | – | – | – | –
C[N+](C)(C)CC#CCOC(=O)Nc1cccc(Cl)c1.[Cl-] | – | – | – | 6.4 | – | – | – | – | – | – | – | – | – | – | – | – | – | – | –
C[C@H]1COC[C@@H](C[N+](C)(C)C)O1.[I-] (relative stereo) | 1 | – | 7.76 | 5.65 | 11.5 | 1 | 7.34 | 1.58 | – | – | – | – | – | – | – | – | – | – | –
C[C@H]1CO[C@H](C[N+](C)(C)C)CO1.[I-] (relative stereo) | – | 0.57 | 63.1 | – | > 100 | 0.95 | – | 17.4 | 1 | – | – | inactive | > 100 | – | 44.7 | inactive | 5.08 | – | –
C[C@@H]1OC[C@@H](C[N+](C)(C)C)OC1(C)C.[I-] (relative stereo) | – | – | 16.6 | – | 30.2 | 0.46 | 5.7 | 33.9 | 0.66 | 4.99 | inactive | – | 38 | – | 10.5 | – | – | – | –
C[C@@H]1OC[C@@H](C[N+](C)(C)C)O[C@@H]1C.[I-] (relative stereo) | – | – | > 100 | – | > 100 | 0.27 | 4.91 | 89.1 | 0.85 | 5.04 | inactive | inactive | > 100 | inactive | > 100 | – | – | – | –
C[C@H]1OC[C@@H](C[N+](C)(C)C)O[C@@H]1C.[I-] (relative stereo) | – | 0.65 | > 100 | – | > 100 | 0.89 | 6.7 | 16.6 | 1.18 | 5.01 | – | – | > 100 | – | > 100 | – | 4.59 | 141 | 49
C[C@@H]1CO[C@H](C[N+](C)(C)C)CO1.[I-] (relative stereo) | – | 0.55 | 93.3 | – | 93.3 | 1 | – | 11.2 | 1 | – | – | inactive | > 100 | – | 66.1 | inactive | – | – | –
C[C@@H]1O[C@H](C[N+](C)(C)C)CO[C@@H]1C.[I-] (relative stereo) | – | 0.5 | 97.7 | – | > 100 | 0.91 | 5.27 | 20 | 1 | 5.18 | – | – | > 100 | – | > 100 | – | 5 | – | –
CC(C[N+](C)(C)C)OC(N)=O.[Cl-] (stereo not drawn) [BETHANECHOL CHLORIDE] | – | – | – | – | – | – | 6.16 | – | – | 5.88 | – | – | – | – | – | – | 5.01 | – | –
